# Experimental data reported in PMC4233149 (Clinical cancer research : an official journal of the …, 2014).
# Where “and” joins values, the source holds several entries; their conditions need not be identical. Identical values can stand only once. Like-named read-outs stand apart in the source and are kept apart here.
# What was measured:
# [1] = Plasma pharmacokinetics, QOD schedule; type: in vivo, human; conditions: 60mg QOD
# pSer473 AKT [2] = test: PD biomarker in paired tumor biopsies; type: in vivo, human
# Outline: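 Paired tumor biopsies were taken before and on treatment (oral QW or 60mg QOD). pSer473 AKT was quantified by MSD electrochemiluminescence assay validated to Good Clinical Practice standards. Levels were expressed as percent of each patient's baseline.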
# Permeability = type: physicochemical; conditions: across physiological pH ranges
# [3] = Plasma pharmacokinetics, QW schedule; type: in vivo, human
# Outline: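 Plasma was sampled after the first and last weekly oral dose of cycle 1 (90–300mg). Concentrations were analysed non-compartmentally for AUC0-168h, Cmax, C48h […], Tmax and apparent terminal t1/2. Last-day/day-1 ratios were derived for AUC, Cmax and C48h.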
# [4] = read-out: mean Cmax of the no-observed-adverse-effect-level (NOAEL) dose; dogs, preclinical toxicology studies; cited from earlier work
# [5] = Phase I safety and tolerability, alternate day; type: in vivo, human; conditions: 60mg QOD
# Outline: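 Patients took 60mg tablets fasted, QOD in 28-day cycles, in expansion cohorts (CRPC, ovarian, MRI). Safety was checked at baseline, cycle 1 days 1, 2, 7, 15, 21, 27 and 28, weekly in cycle 2, then monthly. Glucose was monitored. Serum C-peptide and whole-blood HbA1c were measured at baseline and monthly. AEs were graded by CTCAE v3.0.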
# advanced solid tumors [6] = test: Tumor response; type: in vivo, human
# Outline: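 Radiological disease status was assessed by RECIST 1.1 at baseline and every 8 weeks during oral weekly dosing.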
# advanced solid tumors [7] = test: Multiparametric functional MRI; type: in vivo, human; conditions: 60mg QOD, one patient with ADC response
# Outline: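 Oral dosing at 60mg QOD to fasted patients in 28-day cycles. Imaging on a 1.5T MR system used DCE-MRI, DWI, 1H-MRS and ISW-MRI. Median Ktrans, ADC, tCho/water ratio and R2* were analysed. Four scans per patient: two pre-treatment (reproducibility cohort), then cycle 1 day 7±1 and day 21±4.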
# [8] = alternate days (QOD), previously established; cited from earlier work
# Solubility = type: physicochemical; conditions: across physiological pH ranges
# pThr246 PRAS40 = test: PD biomarker in platelet-rich plasma; type: in vivo, human; conditions: 60mg QOD, PRP
# Outline: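 Platelet-rich plasma was collected at baseline and at 3, 6, 24 and 48h on oral 60mg QOD dosing. pThr246 PRAS40 was measured by MSD electrochemiluminescence assay validated to Good Clinical Practice standards. Values were expressed as percent of individual baseline, averaged per timepoint, and compared with baseline by paired t-test.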
# pSer473 AKT [9] = test: PD biomarker in platelet-rich plasma; type: in vivo, human; conditions: PRP
# pSer9 GSK3β = test: PD biomarker in platelet-rich plasma; type: in vivo, human; conditions: PRP; for mean pSer9 GSK3β signal, % of baseline levels: 200mg QW, n=11
# pSer473 AKT [10] = conditions: cited from earlier work
smiles,measurement,setting,value
NC1(c2ccc(-c3nc4ccn5c(=O)[nH]nc5c4cc3-c3ccccc3)cc2)CCC1 [MK-2206],accumulation ratio AUClast day:AUCfirst day,[1],3.3
same,"pSer473 AKT levels, % of baseline levels (range)","pSer473 AKT [2]; 60mg QOD, 3 patients",45.3-56.2%
same,"mean pSer473 AKT levels, % of baseline levels","pSer473 AKT [2]; 60mg QOD, 3 patients, p=0.004",50.1%
same,"pSer473 AKT signal, % of baseline levels (range)","pSer473 AKT [2]; 200mg QW, 5 patients",37.5-60.3%
same,"pSer473 AKT signal, % of baseline levels","pSer473 AKT [2]; 200mg QW, 5 patients, p=0.0003",50.0%
same,permeability,Permeability,high permeability
same,C48h Last Day / Day1 Ratio (geometric mean),[3]; 90mg QW,1.61
same,"Tmax, median (min - max)","[3]; 90mg QW, Day 1",6.0 (4.0-10.0) h
same,"Tmax, median (min - max)","[3]; 90mg QW, Last Day of cycle 1",4.0 (4.0-4.0) h
same,dose proportionality of AUC and Cmax,[3]; 90mg to 300mg QW,increased in a dose-proportional manner
same,decline of plasma concentrations,"[3]; 90mg, 135mg, 200mg, 250mg and 300mg QW",declined in a mono-exponential manner
same,auto-induction of metabolizing enzymes,"[3]; 90mg-300mg QW, cycle 1",no auto-induction of MK-2206 metabolizing enzymes
same,AUC0-168h Last Day / Day1 Ratio (geometric mean),[3]; 135mg QW,1.91
same,C48h Last Day / Day1 Ratio (geometric mean),[3]; 135mg QW,1.86
same,Cmax Last Day / Day1 Ratio (geometric mean),[3]; 135mg QW,1.95
same,"Tmax, median (min - max)","[3]; 135mg QW, Day 1",4.0 (4.0-10.0) h
same,Tmax,"[3]; 150mg QW, Last Day of cycle 1, N=1",4.0 h
same,AUC0-168h Last Day / Day1 Ratio (geometric mean),[3]; 200mg QW,1.54
same,C48h Last Day / Day1 Ratio (geometric mean),[3]; 200mg QW,1.49
same,Cmax Last Day / Day1 Ratio (geometric mean),[3]; 200mg QW,1.33
same,"Tmax, median (min - max)","[3]; 200mg QW, Day 1",6.0 (4.0-10.0) h
same,"Tmax, median (min - max)","[3]; 200mg QW, Last Day of cycle 1",6.0 (4.0-24.0) h
same,"Tmax, median (min - max)","[3]; 250mg QW, Day 1",6.0 (4.0-6.0) h
same,Tmax,"[3]; 250mg QW, Last Day of cycle 1, N=1",4.0 h
same,"Tmax, median (min - max)","[3]; 300mg QW, Day 1",4.0 (4.0-6.0) h
same,percent coefficient of variations (CVs) of AUC and Cmax,"[3]; QW schedule, inter-patient variability",12% to 71
same,Cmax at 200mg QW compared with 60mg QOD,[3]; higher at 200mg QW,about 2 fold
same,half-life,"[3]; human, plasma, oral, 90 mg",71.6 ± 12.2 h
same,concentration at 48 h,"[3]; human, plasma, oral, 90 mg, C48h Mean ± SD, 90mg QW, Day 1, plasma",50.9 ± 38.2 nM
same,concentration at 48 h,"[3]; human, plasma, oral, 90 mg, C48h Mean ± SD, 90mg QW, Last Day of cycle 1, plasma",79.3 ± 33.7 nM
same,concentration at 48 h,"[3]; human, plasma, oral, 90 mg, mean C48h, 90mg QW, multiple dose",79.3 nM
same,Tmax,"[3]; human, plasma, oral, 135 mg",5 h
same,half-life,"[3]; human, plasma, oral, 135 mg",88.9 ± 26.9 h
same,concentration at 48 h,"[3]; human, plasma, oral, 135 mg, C48h Mean ± SD, 135mg QW, Day 1, plasma",90.3 ± 25.1 nM
same,concentration at 48 h,"[3]; human, plasma, oral, 135 mg, mean C48h, 135mg QW, multiple dose",158 nM
same,Tmax,"[3]; human, plasma, oral, 150 mg",4 to 10 h
same,half-life,"[3]; human, plasma, oral, 150 mg",64.4 h
same,AUC(0-t),"[3]; human, plasma, oral, 150 mg, AUC0-168h Mean, 150mg QW, Day 1, plasma, N=2",20.7 µM·h
same,concentration at 48 h,"[3]; human, plasma, oral, 150 mg, C48h, 150mg QW, Last Day of cycle 1, plasma, N=1",185 nM
same,concentration at 48 h,"[3]; human, plasma, oral, 150 mg, C48h Mean, 150mg QW, Day 1, plasma, N=2",155 nM
same,Cmax,"[3]; human, plasma, oral, 150 mg, Cmax Mean, 150mg QW, Day 1, plasma, N=2",337 nM
same,Cmax,"[3]; human, plasma, oral, 150 mg, Cmax, 150mg QW, Last Day of cycle 1, plasma, N=1",346 nM
same,concentration at 48 h,"[3]; human, plasma, oral, 200 mg, C48h Mean ± SD, 200mg QW, Day 1, plasma",121 ± 47.4 nM
same,concentration at 48 h,"[3]; human, plasma, oral, 200 mg, mean C48h, 200mg QW, multiple dose",187 nM
same,half-life,"[3]; human, plasma, oral, 250 mg",53.7 h
same,concentration at 48 h,"[3]; human, plasma, oral, 250 mg, C48h, 250mg QW, Last Day of cycle 1, plasma, N=1",74.8 nM
same,concentration at 48 h,"[3]; human, plasma, oral, 250 mg, C48h Mean ± SD, 250mg QW, Day 1, plasma",103 ± 19.6 nM
same,Cmax,"[3]; human, plasma, oral, 250 mg, Cmax, 250mg QW, Last Day of cycle 1, plasma, N=1",169 nM
same,concentration at 48 h,"[3]; human, plasma, oral, 300 mg, C48h Mean, 300mg QW, Day 1, plasma",253 nM
same,Cmax,"[3]; human, plasma, oral, 300 mg, mean Cmax after the first dose, 300mg QW cohort",466 nM
same,Cmax,"[3]; human, plasma, oral, mean Cmax levels after multiple QW dose administration, 90mg to 250mg QW",153 to 245 nM
same,Cmax,[4],365 nM
same,C-peptide level increase during first cycle (range),[5],2.7% to 495.5
same,time for DLTs to resolve to baseline levels after drug interruption,[5],1-2 weeks
same,end of cycle 1 HbA1c values,[5]; 2 patients with baseline levels ≤6.5%,7.3% and 8.3%
same,patients with increased C-peptide levels during first cycle,[5]; 23/27,85.2%
same,patients with HbA1c levels of ≤6.5% at baseline and end of cycle 1,[5]; 25/29,86.2%
same,"elevated blood glucose levels, patients",[5]; 27/38,71.1%
same,tolerability,[5]; 38 patients,generally well tolerated
same,"G3 hyperglycemia, patients","[5]; following first cycle, 1/38",2.6%
same,"G1-2 hyperglycemia, patients","[5]; following first cycle, 3/38",7.9%
same,reduction in RECIST measurements of target lesions,"advanced solid tumors [6]; 150mg QW, 8 weeks, one patient with ER/PR positive, HER2 negative metastatic breast cancer, PIK3CA exon 20 mutation",22%
same,total time on treatment,"advanced solid tumors [6]; 150mg QW, breast cancer patient, before disease progression",24 weeks
same,CA15-3 level after treatment,"advanced solid tumors [6]; 150mg QW, breast cancer patient, from 6853U/ml",4399 U/ml
same,reduction in CA15-3,"advanced solid tumors [6]; 150mg QW, same breast cancer patient",~36%
same,duration of RECIST SD (range),advanced solid tumors [6]; two patients with CRPC,6.5-7.5 months
same,reduction in K^trans,advanced solid tumors [7],20%
same,maximum tolerated dose (MTD),[8],60 mg
same,solubility,Solubility,relatively low solubility
same,time of maximum suppression of pThr246 PRAS40 post-MK-2206,pThr246 PRAS40,6 h
same,"mean pThr246 PRAS40 levels, % of baseline levels",pThr246 PRAS40; 3h,79.8%
same,"mean pThr246 PRAS40 levels, % of baseline levels",pThr246 PRAS40; 6h,79.7%
same,"mean pThr246 PRAS40 levels, % of baseline levels",pThr246 PRAS40; 24h,86.9%
same,"mean pThr246 PRAS40 levels, % of baseline levels",pThr246 PRAS40; 48h,91.4%
same,"mean pThr246 PRAS40 levels, % of baseline levels","pThr246 PRAS40; 48h, one outlier removed (28 patients), p=0.0019",81.9%
same,overall mean decrease of pSer473 AKT levels,pSer473 AKT [9]; 60mg QOD,55.3%
same,time of maximum inhibition of pSer473 AKT post-MK-2206,pSer473 AKT [9]; 60mg QOD,6 h
same,"mean pSer473 AKT signal, % of baseline levels","pSer473 AKT [9]; 60mg QOD, 3h, 29 patients",36.3%
same,"mean pSer473 AKT signal, % of baseline levels","pSer473 AKT [9]; 60mg QOD, 6h, 29 patients",27.9%
same,"mean pSer473 AKT signal, % of baseline levels","pSer473 AKT [9]; 60mg QOD, 24h, 29 patients",44.0%
same,"mean pSer473 AKT signal, % of baseline levels","pSer473 AKT [9]; 60mg QOD, 48h, 29 patients",70.6%
same,"mean pSer473 AKT levels, % of baseline levels","pSer473 AKT [9]; 60mg QOD, 48h, one outlier removed (28 patients), p=0.0004",60.1%
same,time of maximal suppression of pSer473 AKT and its substrate pSer9 GSK3β,"pSer473 AKT [9]; 150mg QW, breast cancer patient",24 h
same,"mean pSer473 AKT signal, % of baseline levels","pSer473 AKT [9]; 200mg QW, 24h, n=11",19.8%
same,"mean pSer473 AKT signal, % of baseline levels","pSer473 AKT [9]; 200mg QW, 48h, n=11",30.6%
same,"mean pSer473 AKT signal, % of baseline levels","pSer473 AKT [9]; 200mg QW, 96h, n=11",51.7%
same,"mean pSer473 AKT signal, % of baseline levels","pSer473 AKT [9]; 200mg QW, 168h, n=11",97.4%
same,duration of initial suppression of pSer473 AKT phosphorylation signal,pSer473 AKT [9]; QW MTD,at least 96 h
same,time of maximum suppression of pSer9 GSK3β post-MK-2206,pSer9 GSK3β; 60mg QOD,6 h
same,"mean pSer9 GSK3β levels, % of baseline levels","pSer9 GSK3β; 60mg QOD, 3h",76.8%
same,"mean pSer9 GSK3β levels, % of baseline levels","pSer9 GSK3β; 60mg QOD, 6h",67.5%
same,"mean pSer9 GSK3β levels, % of baseline levels","pSer9 GSK3β; 60mg QOD, 24h",102.9%
same,"mean pSer9 GSK3β signal, % of baseline levels",pSer9 GSK3β; 24h,65.0%
same,"mean pSer9 GSK3β signal, % of baseline levels",pSer9 GSK3β; 48h,82.3%
same,"mean pSer9 GSK3β signal, % of baseline levels",pSer9 GSK3β; 96h,91.4%
same,"mean pSer9 GSK3β signal, % of baseline levels",pSer9 GSK3β; 168h,117.2%
same,concentration required for 70% inhibition of pSer473 AKT in whole blood,pSer473 AKT [10]; level identified in preclinical models as associated with antitumor activity,57 nmol/L
same,prespecified PK target for 70% inhibition of pAKT,pSer473 AKT [10]; plasma concentration target,56.8 nM
